From article PMC5292677 (Leukemia, 2016)

Tested on: patients with myelofibrosis
Experiment: Phase I safety: drug-related adverse events, DLTs, tolerability
Assay type: in vivo, human
How it was run: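 Design was 3+3 dose escalation of oral test compound QD (75–400 mg) or BID (100–400 mg) in 28-day cycles. AEs were graded by CTCAE v4.0 with causality, alongside labs, ECGs, vital signs and physical exams. A DLT was grade 4 cytopenia, other grade 3/4 hematologic toxicity, or grade 3/4 non-hematologic toxicity, excluding manageable GI events. The population was all patients dosed ≥1 time.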

SMILES: C[C@H](Nc1cc(-c2cnn(C)c2)cc(Nc2cnccn2)n1)c1ccc(F)cc1 [NS-018]
- Drug-related anemia, all grades (75 mg QD (n=3)): 0 n (%)
- Drug-related diarrhea, all grade (75 mg QD (n=3)): 0 n (%)
- Drug-related dizziness, all grade (75 mg QD (n=3)): 0 n (%)
- Drug-related esophageal reflux, all grade (75 mg QD (n=3)): 0 n (%)
- Drug-related headache, all grade (75 mg QD (n=3)): 0 n (%)
- Drug-related nausea, all grade (75 mg QD (n=3)): 0 n (%)
- Drug-related paresthesia, all grade (75 mg QD (n=3)): 0 n (%)
- Drug-related thrombocytopenia, Grade 1/2 (75 mg QD (n=3)): 0 n (%)
- Drug-related thrombocytopenia, Grade 3 (75 mg QD (n=3)): 0 n (%)
- Drug-related thrombocytopenia, Grade 4 (75 mg QD (n=3)): 1 (33) n (%)
- Drug-related thrombocytopenia, all grades (75 mg QD (n=3)): 1 (33) n (%)
- Drug-related vomiting, all grade (75 mg QD (n=3)): 0 n (%)
- Drug-related weight increased, all grade (75 mg QD (n=3)): 0 n (%)
- Drug-related anemia, all grades (100 mg BID (n=5)): 0 n (%)
- Drug-related diarrhea, all grade (100 mg BID (n=5)): 0 n (%)
- Drug-related dizziness, all grade (100 mg BID (n=5)): 0 n (%)
- Drug-related esophageal reflux, all grade (100 mg BID (n=5)): 0 n (%)
- Drug-related headache, all grade (100 mg BID (n=5)): 0 n (%)
- Drug-related nausea, all grade (100 mg BID (n=5)): 0 n (%)
- Drug-related paresthesia, all grade (100 mg BID (n=5)): 0 n (%)
- Drug-related thrombocytopenia, Grade 1/2 (100 mg BID (n=5)): 0 n (%)
- Drug-related thrombocytopenia, Grade 3 (100 mg BID (n=5)): 1 (20) n (%)
- Drug-related thrombocytopenia, Grade 4 (100 mg BID (n=5)): 0 n (%)
- Drug-related thrombocytopenia, all grades (100 mg BID (n=5)): 1 (20) n (%)
- Drug-related vomiting, all grade (100 mg BID (n=5)): 0 n (%)
- Drug-related weight increased, all grade (100 mg BID (n=5)): 0 n (%)
- Drug-related anemia, all grades (125 mg QD (n=4)): 0 n (%)
- Drug-related diarrhea, all grade (125 mg QD (n=4)): 0 n (%)
- Drug-related dizziness, all grade (125 mg QD (n=4)): 0 n (%)
- Drug-related esophageal reflux, all grade (125 mg QD (n=4)): 0 n (%)
- Drug-related headache, all grade (125 mg QD (n=4)): 0 n (%)
- Drug-related nausea, all grade (125 mg QD (n=4)): 0 n (%)
- Drug-related paresthesia, all grade (125 mg QD (n=4)): 0 n (%)
- Drug-related thrombocytopenia, all grades (125 mg QD (n=4)): 0 n (%)
- Drug-related vomiting, all grade (125 mg QD (n=4)): 0 n (%)
- Drug-related weight increased, all grade (125 mg QD (n=4)): 0 n (%)
- Drug-related anemia, all grades (200 mg BID (n=12)): 0 n (%)
- Drug-related diarrhea, all grade (200 mg BID (n=12)): 2 (17) n (%)
- Drug-related diarrhea, grade 3 or 4 (200 mg BID (n=12)): 0 n (%)
- Drug-related dizziness, all grade (200 mg BID (n=12)): 1 (8) n (%)
- Drug-related dizziness, grade 3 or 4 (200 mg BID (n=12)): 0 n (%)
- Drug-related esophageal reflux, all grade (200 mg BID (n=12)): 0 n (%)
- Drug-related headache, all grade (200 mg BID (n=12)): 0 n (%)
- Drug-related nausea, all grade (200 mg BID (n=12)): 1 (8) n (%)
- Drug-related nausea, grade 3 or 4 (200 mg BID (n=12)): 0 n (%)
- Drug-related paresthesia, all grade (200 mg BID (n=12)): 0 n (%)
- Drug-related thrombocytopenia, Grade 1/2 (200 mg BID (n=12)): 1 (8) n (%)
- Drug-related thrombocytopenia, all grades (200 mg BID (n=12)): 1 (8) n (%)
- Drug-related vomiting, all grade (200 mg BID (n=12)): 0 n (%)
- Drug-related weight increased, all grade (200 mg BID (n=12)): 0 n (%)
- Drug-related anemia, Grade 1/2 (200 mg QD (n=9)): 1 (11) n (%)
- Drug-related anemia, all grades (200 mg QD (n=9)): 1 (11) n (%)
- Drug-related diarrhea, all grade (200 mg QD (n=9)): 2 (22) n (%)
- Drug-related diarrhea, grade 3 or 4 (200 mg QD (n=9)): 0 n (%)
- Drug-related dizziness, all grade (200 mg QD (n=9)): 0 n (%)
- Drug-related esophageal reflux, all grade (200 mg QD (n=9)): 0 n (%)
- Drug-related headache, all grade (200 mg QD (n=9)): 0 n (%)
- Drug-related nausea, all grade (200 mg QD (n=9)): 1 (11) n (%)
- Drug-related nausea, grade 3 or 4 (200 mg QD (n=9)): 0 n (%)
- Drug-related paresthesia, all grade (200 mg QD (n=9)): 0 n (%)
- Drug-related thrombocytopenia, all grades (200 mg QD (n=9)): 0 n (%)
- Drug-related vomiting, all grade (200 mg QD (n=9)): 2 (22) n (%)
- Drug-related vomiting, grade 3 or 4 (200 mg QD (n=9)): 0 n (%)
- Drug-related weight increased, all grade (200 mg QD (n=9)): 2 (22) n (%)
- Drug-related weight increased, grade 3 or 4 (200 mg QD (n=9)): 0 n (%)
- Drug-related anemia, Grade 1/2 (250 mg BID (n=8)): 1 (13) n (%)
- Drug-related anemia, Grade 3 (250 mg BID (n=8)): 0 n (%)
- Drug-related anemia, Grade 4 (250 mg BID (n=8)): 0 n (%)
- Drug-related anemia, all grades (250 mg BID (n=8)): 1 (13) n (%)
- Drug-related diarrhea, all grade (250 mg BID (n=8)): 0 n (%)
- Drug-related dizziness, all grade (250 mg BID (n=8)): 1 (13)/1 (13) n (%)
- Drug-related dizziness, grade 3 or 4 (250 mg BID (n=8)): 1 (13)/1 (13) n (%)
- Drug-related esophageal reflux, all grade (250 mg BID (n=8)): 1 (13) n (%)
- Drug-related esophageal reflux, grade 3 or 4 (250 mg BID (n=8)): 0 n (%)
- Drug-related headache, all grade (250 mg BID (n=8)): 0 n (%)
- Drug-related nausea, all grade (250 mg BID (n=8)): 2 (25) n (%)
- Drug-related nausea, grade 3 or 4 (250 mg BID (n=8)): 1 (13) n (%)
- Drug-related paresthesia, all grade (250 mg BID (n=8)): 0 n (%)
- Drug-related thrombocytopenia, Grade 1/2 (250 mg BID (n=8)): 2 (25) n (%)
- Drug-related thrombocytopenia, Grade 3 (250 mg BID (n=8)): 0 n (%)
- Drug-related thrombocytopenia, Grade 4 (250 mg BID (n=8)): 1 (13) n (%)
- Drug-related thrombocytopenia, all grades (250 mg BID (n=8)): 3 (38) n (%)
- Drug-related vomiting, all grade (250 mg BID (n=8)): 0 n (%)
- Drug-related weight increased, all grade (250 mg BID (n=8)): 0 n (%)
- DLT: grade 3 QT prolongation (250 mg BID cohort): 1 patient
- Patients who discontinued owing to AEs (beyond DLT) (300 mg BID): 3 patients
- Rate of discontinuations owing to AEs (300 mg BID): 38%
- Drug-related anemia, Grade 1/2 (300 mg BID (n=12)): 1 (8) n (%)
- Drug-related anemia, Grade 3 (300 mg BID (n=12)): 2 (17) n (%)
- Drug-related anemia, Grade 4 (300 mg BID (n=12)): 0 n (%)
- Drug-related anemia, all grades (300 mg BID (n=12)): 3 (25) n (%)
- Drug-related diarrhea, all grade (300 mg BID (n=12)): 1 (8) n (%)
- Drug-related diarrhea, grade 3 or 4 (300 mg BID (n=12)): 0 n (%)
- Drug-related dizziness, all grade (300 mg BID (n=12)): 3 (25) n (%)
- Drug-related dizziness, grade 3 or 4 (300 mg BID (n=12)): 0 n (%)
- Drug-related esophageal reflux, all grade (300 mg BID (n=12)): 1 (8) n (%)
- Drug-related esophageal reflux, grade 3 or 4 (300 mg BID (n=12)): 0 n (%)
- Drug-related headache, all grade (300 mg BID (n=12)): 0 n (%)
- Drug-related nausea, all grade (300 mg BID (n=12)): 4 (33) n (%)
- Drug-related nausea, grade 3 or 4 (300 mg BID (n=12)): 0 n (%)
- Drug-related paresthesia, all grade (300 mg BID (n=12)): 2 (17) n (%)
- Drug-related paresthesia, grade 3 or 4 (300 mg BID (n=12)): 1 (8) n (%)
- Drug-related thrombocytopenia, Grade 1/2 (300 mg BID (n=12)): 3 (25) n (%)
- Drug-related thrombocytopenia, Grade 3 (300 mg BID (n=12)): 1 (8) n (%)
- Drug-related thrombocytopenia, Grade 4 (300 mg BID (n=12)): 0 n (%)
- Drug-related thrombocytopenia, all grades (300 mg BID (n=12)): 4 (33) n (%)
- Drug-related vomiting, all grade (300 mg BID (n=12)): 0 n (%)
- Drug-related weight increased, all grade (300 mg BID (n=12)): 1 (8) n (%)
- Drug-related weight increased, grade 3 or 4 (300 mg BID (n=12)): 0 n (%)
